This is an account of results in PubChem BioAssay.

A short description of experiment [1]: inhibitors of TNFa-induced NFkB p65 translocation, primary screen, imaging, HUVEC, MLSMR starter and 10KST1 sets (AID 438;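 active means inhibition above 20% together with a positive visual image hit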;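 further: compound added about 3h40 before a 20 min TNFalpha stimulation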;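 on inhibition: signal is the nuclear over cytoplasmic p65 intensity ratio per well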). As to conditions: HUVEC TNFa-induced p65 nuclear translocation; cell count: measured here: nuclei count (cytotoxicity indicator), at 2.08 µM; inhibition: at 2 µM, stronger effect = higher value, 0% TNFa-plus-vehicle, 100% no-TNFa wells.
Experiment [2] is described as follows: inhibitors of mutant huntingtin aggregation, primary screen, imaging, exon1htt(103Q)mCFP cells, high-content imaging (AID 483;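 active means visual image review flags a hit and inhibition of aggregation exceeds 20%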;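 further: compound exposure lasted 3 days before fixation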;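 on nuclei count: percent of the per-plate median nuclei count of sample wells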). As to conditions: exon1htt(103Q)mCFP cell line, aggregate imaging, at 2 µM; inhibition of aggregation: stronger effect = higher value; nuclei count: measured here: cell count, toxicity.
Experiment [3] in a line: inhibitors of E-selectin induction by TNFa, primary screen, imaging, HUVEC, immunofluorescence, MLSMR starter and 10KST1 sets (AID 487;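 active means visually confirmed hit in the image check and inhibition above 20%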;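 on inhibition: signal is fraction of cell area covered by stained E-selectin grains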;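 on nuclei count: 100% = median nuclei count of all wells on the same plate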). As to conditions: HUVEC TNFalpha-induced E-selectin immunofluorescence imaging, at 2 µM; inhibition: stronger effect = higher value; nuclei count: measured here: cell number, toxicity.
Experiment [4] addresses Voltage-gated potassium channel subunit beta-2 (Rattus norvegicus) (UniProt P62483). In words: KvBeta enzyme negative modulators, primary screen, biochemical, NADPH fluorescence (AID 622;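 active means fluorescence slope higher than the sample average by over 3 SD, cut at about -0.22 in these data, passing the limit was not always enough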;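 further: slope of raw intensity against log time taken from 70 to 1610 s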). As to conditions: recombinant KvBeta, 4-cyanobenzaldehyde reduction, at 10 µM, stronger effect = higher value.
Experiment [5] has the same target. Description: KvBeta positive modulators, primary screen, biochemical, NADPH fluorescence (AID 623;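 active means NADPH fluorescence slope more negative than the mean of all samples by about 3 SD, 99.7% confidence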;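 further: fluorescence intensity change per second fitted from 20 to 320 s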). The following applies: Recombinant KvBeta, NADPH fluorescence decrease slope, 10 min; at 10 µM; stronger effect = lower value.
The target in experiment [6] is Muscarinic acetylcholine receptor M4 (Homo sapiens) (UniProt P08173). Description: compounds altering M4/GIRK thallium flux, either direction, primary screen, M4 allosteric agonist project, cell-based, HEK293 M4/GIRK, BTC-AM (AID 625;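 active means fluorescence slope after compound addition differing from the mean of all tested samples at 99.7% confidence, mostly higher but some lower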;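 further: thallium influx through GIRK channels coupled to M4 in HEK293 cells with BTC-AM dye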). The following applies: at 10 µM, actives lie on both sides. The method, boiled down: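 Material – HEK293 cells with M4 receptor and GIRK channels · Buffer or medium – pH 7.3 thallium assay buffer · Doses – one dose, 10 µM final · Timing – cells overnight at 37 °C, BTC-AM loading 1 h, reads 2 min total · Measured by – kinetic fluorescence with BTC-AM dye · Controls – carbachol and DMSO controls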

Experiment [7] in a line: inhibitors of Sendai virus-induced IRF3 signaling, primary screen, TLR/RLR signaling modifier project, cell-based, Sendai virus stimulus, luciferase, 10K MLSCN set (AID 602276).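 Further: firefly luciferase from ISG56 promoter only with Renilla not read in this screen; 0% = Sendai virus plus DMSO and 100% = medium plus DMSO without virus.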 The following applies: HEK293 RL24 IRF3 luciferase reporter, at 10 µM, stronger effect = higher value. Background: A reporter such as luciferase makes a cellular process visible.
A short description of experiment [8]: inhibitors of poly I:C-induced TLR3 signaling, primary screen, cell-based, poly I:C stimulus, luciferase, 10K MLSCN set (AID 602277;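 active means inhibition of the reporter signal at or above 50%; inactive means inhibition below 50%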). The following applies: HEK293-TLR3 RL24 IRF3 luciferase reporter, at 10 µM, stronger effect = higher value.
Experiment [9] addresses Alpha-2C adrenergic receptor (Homo sapiens) (UniProt P18825). Description: modulators of alpha2C/GIRK thallium flux, primary screen, cell-based, HEK293 alpha2C/GIRK1/2 (AID 624;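 active means fluorescence slope after compound addition differing from the mean of all screened samples at 99.7% confidence, in either direction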;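 further: slope of fluorescence ratio to pre-addition baseline per second over 15 to 24 s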). As to conditions: thallium flux BTC fluorescence, at 10 µM, actives lie on both sides.
The nature of experiment [10]: inhibitors of larval lipid processing in zebrafish, primary screen, whole organism, PED6 fluorescence, gall bladder and intestine (AID 686;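 active means a full or partial loss of lipid-probe fluorescence in the fish gall bladder, intestine or both, judged by eye; inactive means no fluorescence loss, or compound toxic to the fish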;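 further: larvae 5 to 7 days old with five fish per well; signal comes from phospholipase A2 cleavage of quenched PED6 carried via bile; overnight exposure to compound and PED6 before scoring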). As to conditions: Zebrafish larvae PED6 lipid processing, fluorescence scoring; screened at 20 µM (by protocol). The method, boiled down:
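system = live zebrafish larvae aged 5-7 days, whole organism | probe or stimulus = ingested quenched lipid PED6 at 100 nM | doses = 20 µM single dose | timing = overnight exposure | detection = fluorescence microscopy with visual scoring of gall bladder and intestine | read-out = visual per-well fluorescence inhibition score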

A word on the inhibition: it is the drop in the measured response relative to a control, in per cent.

The structures appear in SMILES notation. Active and inactive are the calls of the source.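 How the source made its calls, unless noted: active means inhibition at or above 50% at 10 µM; inactive means inhibition below 50%.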

Sequence of Voltage-gated potassium channel subunit beta-2 (Rattus norvegicus) (P62483 whole entry, looked up): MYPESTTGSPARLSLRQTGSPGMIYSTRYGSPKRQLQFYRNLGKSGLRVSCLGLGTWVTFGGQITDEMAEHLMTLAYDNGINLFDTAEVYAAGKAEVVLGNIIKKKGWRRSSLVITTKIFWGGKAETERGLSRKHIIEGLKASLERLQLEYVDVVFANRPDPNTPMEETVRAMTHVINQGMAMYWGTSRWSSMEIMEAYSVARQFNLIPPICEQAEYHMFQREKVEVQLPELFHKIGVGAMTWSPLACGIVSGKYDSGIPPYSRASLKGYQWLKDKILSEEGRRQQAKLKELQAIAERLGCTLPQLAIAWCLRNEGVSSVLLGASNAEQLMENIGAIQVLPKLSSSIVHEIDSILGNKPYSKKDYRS
Sequence of Muscarinic acetylcholine receptor M4 (Homo sapiens) (P08173 whole entry, looked up): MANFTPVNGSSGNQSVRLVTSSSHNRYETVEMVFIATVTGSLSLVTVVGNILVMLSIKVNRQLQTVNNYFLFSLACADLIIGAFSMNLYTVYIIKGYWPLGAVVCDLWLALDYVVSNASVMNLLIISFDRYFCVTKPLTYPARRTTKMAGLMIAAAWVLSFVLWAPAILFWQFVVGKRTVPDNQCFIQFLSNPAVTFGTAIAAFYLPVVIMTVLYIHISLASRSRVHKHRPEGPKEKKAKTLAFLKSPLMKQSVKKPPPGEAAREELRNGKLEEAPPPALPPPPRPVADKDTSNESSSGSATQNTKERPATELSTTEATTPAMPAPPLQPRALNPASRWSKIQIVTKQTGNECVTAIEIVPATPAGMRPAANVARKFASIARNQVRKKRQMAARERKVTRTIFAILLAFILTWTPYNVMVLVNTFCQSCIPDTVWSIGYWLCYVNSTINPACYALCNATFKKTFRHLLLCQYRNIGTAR
Sequence of Alpha-2C adrenergic receptor (Homo sapiens) (P18825 whole entry, looked up): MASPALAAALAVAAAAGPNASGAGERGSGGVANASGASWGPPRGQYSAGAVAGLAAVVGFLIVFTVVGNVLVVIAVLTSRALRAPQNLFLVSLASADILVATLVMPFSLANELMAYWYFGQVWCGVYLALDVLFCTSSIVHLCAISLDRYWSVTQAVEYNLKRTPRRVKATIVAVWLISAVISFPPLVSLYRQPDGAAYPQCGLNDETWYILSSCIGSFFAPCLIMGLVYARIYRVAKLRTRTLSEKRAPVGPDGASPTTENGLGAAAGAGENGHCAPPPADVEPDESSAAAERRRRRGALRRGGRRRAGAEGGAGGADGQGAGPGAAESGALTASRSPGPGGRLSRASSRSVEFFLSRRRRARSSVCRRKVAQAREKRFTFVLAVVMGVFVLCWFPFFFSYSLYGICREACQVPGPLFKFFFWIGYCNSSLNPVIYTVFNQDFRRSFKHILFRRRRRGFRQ

Take `Cc1noc(NS(=O)(=O)c2ccc(NC(=O)CCC3CCCC3)cc2)c1C`: in experiment [1], the cell count was found to be 472. For the same compound, the inhibition in experiment [1] was 2.1% (inactive); in experiment [3], -147% (inactive); in experiment [7] it was 19.6% (inactive); in [8], 11.2% (inactive). Further, the inhibition of aggregation in [2] was -12.2% (inactive). The nuclei count in [2] came out at 83.5%; in [3], 115%. The fluorescence slope was -0.557 (inactive) in [4] and 0.00725 (inactive) in [6]. Moreover, in experiment [5], the NADPH fluorescence slope is -1.2e-05 (inactive).
As for `CCN(CC)S(=O)(=O)c1ccc2c(c1)c(=O)c(C(=O)NCCOC)cn2C`, the cell count in experiment [1] was found to be 203. Also, the inhibition was 6.9% (inactive) in [1], -24.6% (inactive) in experiment [3], 19.3% (inactive) in experiment [7] and 15.8% (inactive) in experiment [8]. For the same compound, the inhibition of aggregation in [2] is 2.8% (inactive). In addition, the nuclei count in [2] was 100%; in [3], 112%. Besides, the figures for the fluorescence slope in experiment [4] and in experiment [6] were -0.231 (inactive) and 0.00464 (inactive), respectively. Also, the NADPH fluorescence slope in [5] was -3.4e-05 (inactive).
On to `CCc1cc2ccc(C)cc2nc1SCC(=O)N1CCN(C(=O)c2ccco2)CC1`, for which the cell count in [1] was 431. Further, the inhibition in experiment [1] is 4.8% (inactive); in experiment [3], -49.1% (inactive); in experiment [7] it was 11.9% (inactive); in [8], 5.95% (inactive). Besides, the inhibition of aggregation in [2] is 15.4% (inactive). Moreover, the nuclei count in experiment [2] was found to be 106%; in experiment [3], 119%. Moreover, the fluorescence slope in experiment [4] is -0.504 (inactive); in experiment [6] it was 0.00487 (inactive). Moreover, the NADPH fluorescence slope in [5] is -0.000145 (inactive).
On to `COc1ccc(OC)c(N2Cc3cc(C)c(C)cc3C2)c1`, for which, in [1], the cell count turned out to be 561. Also, the inhibition in [1] was -3.1% (inactive); in experiment [3] it was -8.6% (inactive); in [7], -3.86% (inactive); in experiment [8], -7.05% (inactive). Moreover, the inhibition of aggregation in experiment [2] is 0.2% (inactive). The nuclei count in [2] is 79.6%; in experiment [3], 86.7%. The fluorescence slope in [4] was -0.476 (inactive); in experiment [6] it was 0.00388 (inactive). Further, in experiment [5], the NADPH fluorescence slope is -6.9e-05 (inactive).
As for `COc1ncnc2c1N=C1CC(C)(C)CC(N)=C1S2`, the cell count in experiment [1] was found to be 309. Also, the inhibition in [1] is 0.8% (inactive); in experiment [3], -16.2% (inactive); in experiment [7], 13.3% (inactive); in [8], 35% (inactive). For the same compound, the inhibition of aggregation in [2] was -0.2% (inactive). Also, the nuclei count in experiment [2] and in experiment [3] was 115% each time. For the same compound, the fluorescence slope in experiment [4] was -0.37 (inactive); in experiment [6], 0.00511 (inactive). Further, in experiment [5], the NADPH fluorescence slope is -3.5e-05 (inactive).
For `COc1cc(S(=O)(=O)NC2CCCCC2)ccc1Cl`, the cell count in [1] is 405. Further, the inhibition was 7.6% (inactive) in experiment [1], 3.8% (inactive) in [3], 16.6% (inactive) in [7] and 31.9% (inactive) in experiment [8]. Moreover, the inhibition of aggregation in [2] was 4.9% (inactive). In addition, the nuclei count in experiment [2] turned out to be 89%; in [3], 94.9%. Besides, the values for the fluorescence slope in experiment [4] and in experiment [6] were -0.417 (inactive) and 0.00482 (inactive), respectively. Besides, in experiment [5], the NADPH fluorescence slope is 4.1e-05 (inactive).
As for `CCn1cc(C(=O)OCC(=O)OC2CC(C)CCC2C(C)C)c(=O)c2ccc(C)nc21` (stereo not given), the cell count in [1] was 519. Besides, the inhibition in experiment [1] was -21.2% (inactive); in [3], 26.8% (inactive); in experiment [7], 18.5% (inactive); in experiment [8] it was 5.31% (inactive). In addition, the inhibition of aggregation in [2] was 2.5% (inactive). The nuclei count stood at 92.5% in [2] and 104% in experiment [3]. Further, the fluorescence slope is -0.416 (inactive) in experiment [4] and 0.00567 (inactive) in experiment [6]. The NADPH fluorescence slope in experiment [5] was -0.000351 (inactive).
Take `O=C(Nc1cccnc1N1CCOCC1)c1ccco1`: the cell count in experiment [1] is 579. Besides, the inhibition in experiment [1] is -0.3% (inactive); in experiment [3], -56.6% (inactive); in experiment [7], 10.9% (inactive); in experiment [8], 10.7% (inactive). The inhibition of aggregation in experiment [2] is 4.6% (inactive). In addition, the nuclei count is 104% in experiment [2] and 109% in [3]. The results for the fluorescence slope in [4] and in experiment [6] were -0.221 (inactive) and 0.00549 (inactive), respectively. In addition, in experiment [5], the NADPH fluorescence slope is -1.1e-05 (inactive).
As for `Cn1c(Cc2csc(N)n2)nnc1SCC(=O)NCc1ccccc1`, in experiment [1], the cell count came out at 447. Also, the inhibition in [1] was 7.3% (inactive); in experiment [3], -12.6% (inactive); in [7], -2.1% (inactive); in experiment [8], 13.3% (inactive). In addition, in experiment [2], the inhibition of aggregation is 9.5% (inactive). The values for the nuclei count in experiment [2] and in experiment [3] were 95.3% and 118%, respectively. The fluorescence slope in [4] is -0.58 (inactive); in experiment [6], 0.00622 (inactive). In addition, the NADPH fluorescence slope in experiment [5] was -9.4e-06 (inactive).
In the case of `COCc1nnc(SCC(=O)NC(C)c2ccccc2)n1-c1ccccc1` (stereo not given), the cell count in [1] is 308. For the same compound, the inhibition is -1.1% (inactive) in experiment [1], -18.5% (inactive) in [3], 14.7% (inactive) in [7] and 14.9% (inactive) in experiment [8]. The inhibition of aggregation in [2] was 5.8% (inactive). The nuclei count in experiment [2] came out at 94.3%; in experiment [3], 101%. The fluorescence slope in experiment [4] is -0.434 (inactive). The NADPH fluorescence slope in experiment [5] was -3.6e-05 (inactive). Also, the slope in [9] is 0.00455 (inactive). For the same compound, the compound was called inactive in experiment [10].
As to `CCCCN(CCCC)C(=O)CN(C)S(=O)(=O)c1ccc2c(c1)n(C)c(=O)c(=O)n2C`, in experiment [1], the cell count is 354. The inhibition in [1] was -5.1% (inactive); in [3], -75.3% (inactive); in experiment [7], 11.1% (inactive); in experiment [8], 22.5% (inactive). Besides, the inhibition of aggregation in experiment [2] is -10.5% (inactive). For the same compound, the values for the nuclei count in experiment [2] and in [3] were 88.3% and 121%, respectively. Also, the fluorescence slope is -0.466 (inactive) in [4] and 0.00642 (inactive) in experiment [6]. Moreover, in experiment [5], the NADPH fluorescence slope is -4.4e-06 (inactive).
Take `CCOC(=O)C(C)Sc1nc2c(cnn2-c2ccc(C)cc2)c(=O)[nH]1` (stereo not given): the cell count in [1] worked out at 239. Moreover, the inhibition was -1.3% (inactive) in experiment [1], 11.9% (inactive) in experiment [3], 6.58% (inactive) in [7] and 8.01% (inactive) in experiment [8]. Further, in experiment [2], the inhibition of aggregation is 6.8% (inactive). The values for the nuclei count in experiment [2] and in experiment [3] were 102% and 110%, respectively. For the same compound, the fluorescence slope in experiment [4] was -0.503 (inactive); in experiment [6] it was 0.00678 (inactive). Also, in [5], the NADPH fluorescence slope was 8.8e-05 (inactive).
With `COc1ccccc1C1N(c2ccc(F)cc2)C(=O)C2CCCN21` (stereo not given), the cell count in experiment [1] is 429. The inhibition in experiment [1] was -3.9% (inactive); in [3], 27.9% (inactive); in experiment [7], 9.07% (inactive); in experiment [8], 14.8% (inactive). Further, in [2], the inhibition of aggregation is 7.1% (inactive). The nuclei count in [2] worked out at 84.3%; in [3], 91.4%. For the same compound, the fluorescence slope in [4] is -0.377 (inactive). Besides, the NADPH fluorescence slope in experiment [5] is -7.5e-05 (inactive). Also, the slope in experiment [9] is 0.00544 (inactive). Moreover, the compound was classed as inactive in experiment [10].
